Compound activity deposited in PubChem BioAssay by Sanford-Burnham Center for Chemical Genomics.
Most compounds without a hit are left out; they make up all but 1.8% or so of the library.
DNMT1 block – inhibitors of human DNMT1; DNMT1 molecular beacon, Hinp1I cleavage, fluorescence; 360,000 tested, 0.83% active; inhibition (reported as % activation of signal), % at 10 µM; in the data active = inhibition above about 50%
SUMO1 PPI mod – modulators of human SUMO1-mediated protein-protein interactions; SUMO1 binding to a labelled peptide, TR-FRET, 1 h; P63165; inhibition, % at 20 µM; 360,000 tested, 0.33% active; AID 602429; in the data active = inhibition above about 37%
Target sequence (P63165 whole entry, looked up): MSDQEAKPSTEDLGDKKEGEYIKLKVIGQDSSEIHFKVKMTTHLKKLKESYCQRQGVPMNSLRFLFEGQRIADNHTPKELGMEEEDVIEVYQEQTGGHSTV
STEP block – inhibitors of human striatal-enriched phosphatase STEP | P54829 | recombinant STEP, OMFP fluorogenic substrate, fluorescence | inhibition, % at 20 µM | 360,000 tested, 0.25% active | AID 588621;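 active = inhibition at 20 µM, scaled per plate between control wells, above about 37%, limit read from the data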
Target sequence (P54829 whole entry, looked up): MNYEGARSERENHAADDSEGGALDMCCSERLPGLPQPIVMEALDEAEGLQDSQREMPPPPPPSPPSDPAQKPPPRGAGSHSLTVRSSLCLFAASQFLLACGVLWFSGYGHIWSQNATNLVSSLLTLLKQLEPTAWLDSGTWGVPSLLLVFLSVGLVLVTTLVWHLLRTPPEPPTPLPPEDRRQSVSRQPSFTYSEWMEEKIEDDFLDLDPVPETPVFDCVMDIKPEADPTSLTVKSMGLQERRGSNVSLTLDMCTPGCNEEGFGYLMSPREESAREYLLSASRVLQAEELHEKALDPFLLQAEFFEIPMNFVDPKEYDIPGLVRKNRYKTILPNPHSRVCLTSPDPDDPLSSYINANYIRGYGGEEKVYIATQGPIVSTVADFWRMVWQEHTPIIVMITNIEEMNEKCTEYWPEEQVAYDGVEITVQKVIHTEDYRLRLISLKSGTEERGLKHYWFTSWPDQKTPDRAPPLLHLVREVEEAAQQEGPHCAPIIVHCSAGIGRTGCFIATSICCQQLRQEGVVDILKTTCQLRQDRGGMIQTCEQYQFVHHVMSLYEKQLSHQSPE
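System: STEP (striatal-enriched tyrosine phosphatase) enzyme, cell-free; medium: Bis-Tris pH 6.0 buffer with DTT, detergent; dosing: 20 µM, 1% DMSO; times: reaction 20 min, ambient temperature; detection: fluorescence, 480/540 nm; read-out basis: normalized % inhibition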
Scp-1 inhibitor – Scp-1 (human) phosphatase inhibition; Q9GZU7; Recombinant Scp1, phosphopeptide, malachite green phosphate absorbance; inhibition, % at 20 µM; 340,000 tested, 0.88% active; AID 493091;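 active = inhibition above about 50% at 20 µM, limit read from the data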
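assay system = SCP-1 phosphatase catalytic domain, residues 76-261 | buffer or medium = 50 mM Tris acetate pH 5.5, 0.005% Tween-20, 10 mM MgCl2 | incubation = enzyme reaction 45 min at room temperature, colour 5 min, stabilisation 30 min | signal = Phosphate-binding colour reagent, absorbance read at 630 nm | measure = % inhibition at 20 µM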
LMPTP inh – LMPTP (human) inhibition; 360,000 tested, 0.22% active; recombinant LMPTP-A, OMFP fluorogenic substrate, fluorescence intensity; inhibition, % at 20 µM;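 active = compounds that cut the enzyme signal by at least half of the control window in the single-dose screen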
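test system = LMPTP-A | amount = 0.625 nM LMPTP-A final | reagent = fluorogenic phosphatase substrate OMFP at 400 µM final | incubation = 50 min at room temperature | benchmarks = no-enzyme low control, uninhibited high control | medium = Bis-Tris pH 6.0, DTT, detergent | signal = fluorescence intensity of OMFP turnover product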
Scp-1 conf – Scp-1 (human) inhibition, single-dose confirmed; 2,500 tested, 61% active; recombinant SCP-1 catalytic domain, phosphate release, malachite green absorbance; shares compounds with Scp-1 inhibitor; AID 540281; inhibition, % at 20 µM
MG interference – counter-screen for Scp-1 inhibitors: colorimetric interference; shares compounds with Scp-1 inhibitor; Colorimetric interference counterscreen, malachite green absorbance 630 nm; apparent inhibition (interference), % at 20 µM; 2,500 tested, under 10 active;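 note: compounds added after enzyme reaction finished so only phosphate colour detection is probed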
Scp1 DSF – Scp-1 (human) binding by thermal shift; AID 540329; Recombinant SCP1, Sypro Orange thermal shift Tm; shares compounds with Scp-1 inhibitor; 1,500 tested, 25% active; thermal shift relative to vanadate control, % at 40 µM;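 active = substances whose mean melting-temperature shift, as a percentage of the reference inhibitor's shift, reaches about 5.3%, limit read from the data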
Large screens that a line does not name were inactive (follow-up assays come after a bar, where shown).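 Rule for the calls, unless noted: active = inhibition of at least 30% at 20 µM; inactive = the rest.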

CCOC(=O)N1CCN(c2c(NCC3CCCO3)c(=O)c2=O)CC1 (configuration not stated)	Scp-1 inhibitor 81.8 | Scp-1 conf inactive | MG interference inactive
CCOC(=O)CC1C(=O)NCCN1C(=S)NC(=O)c1ccc(C)c(Br)c1 (configuration not stated)	none (no result: Scp-1 inhibitor)
CC(C)C(OC(=O)C1=Cc2ccccc2OC1)C(=O)NCC1CCCO1 (configuration not stated)	none
CSc1nc(NCC(C)O)c2c3c(sc2n1)CN(C)CC3 (configuration not stated)	none
CC(=O)c1ccc(OCc2cn(CC(=O)c3ccc(O)cc3)nn2)c(C)c1	none (no result: Scp-1 inhibitor)
Cc1c(N2C(=O)c3ccc(Br)cc3C2=O)c(=O)n(-c2ccccc2)n1C	none
CC(=O)COc1coc(CN2CCN(c3ccc(F)cc3)CC2)cc1=O	Scp-1 inhibitor 51 | Scp-1 conf inactive | MG interference inactive
O=C(O)C1C2C=CC(C2)C1C(=O)Nc1ccccc1Br (configuration not stated)	STEP block 44, Scp-1 inhibitor 69 | Scp-1 conf 58 | MG interference inactive | Scp1 DSF inactive
O=C(Nc1nccs1)c1ccc2nccnc2c1	Scp-1 inhibitor 51.7 | Scp-1 conf 62.6 | MG interference inactive | Scp1 DSF inactive
COc1ccc(-c2noc(CCC(=O)N3CCN(c4ccccc4Cl)CC3)n2)cc1	none
Cc1ccc(NC(=O)N2CCC(NC(=O)c3ccco3)CC2)cc1	none
CCN(CC(=O)NCc1cccs1)C(=O)COc1ccc(C(C)=O)cc1	Scp-1 inhibitor 59 | Scp-1 conf inactive | MG interference inactive
COc1ccc(C(=O)NCc2ccccc2CN2CCCC2)cc1S(=O)(=O)N1CCOCC1	none
CC1=NNC(=O)C1CCC(=O)N/N=C/c1ccc(Cl)cc1 (configuration not stated)	none
O=S(=O)(c1ccc(F)cc1)N1CCN(C(=S)NC2CC2)CC1	none
CCOC(=O)C1=C(C)N=c2s/c(=C\c3ccc(OCC(=O)O)cc3)c(=O)n2C1c1ccccc1 (configuration not stated)	none
Cc1ccc(NC2CCCCC2NS(=O)(=O)c2ccc(Cl)cc2)cc1 (configuration not stated)	none
COc1cc2cnc(-c3ccccc3)c(-c3cccc(C(F)(F)F)c3)c2cc1OC	Scp-1 inhibitor 53 | Scp-1 conf inactive | MG interference inactive
COc1cc2sc3ccc(C#Cc4ccccn4)cc3c(=O)c2cc1OC	Scp-1 inhibitor 50 | Scp-1 conf inactive | MG interference inactive
CCOc1ccc(Cl)cc1S(=O)(=O)N1CCC(C(=O)NCc2ccco2)CC1	none
CN=c1nc(-c2ccccc2)n(-c2ccccc2)s1	Scp-1 inhibitor 76 | Scp-1 conf inactive | MG interference inactive
COc1cc(C(=O)NCC2(c3ccccc3)CCCC2)cc(OC)c1OC	none
CCOc1ccccc1NS(=O)(=O)c1ccc2oc(=O)ccc2c1	none
CC(C)(C)c1ccc2c(c1)OC(C(=O)N/N=C/c1ccc([N+](=O)[O-])o1)CO2 (configuration not stated)	Scp-1 inhibitor 107.5 | Scp-1 conf 64.2 | MG interference inactive | Scp1 DSF inactive
COc1cc(/C=C/C(=O)OCC(=O)NCCC2=CCCCC2)cc(OC)c1OC	none
Cc1ccc(C(=O)Nc2ccc(N3CCN(C(=O)c4ccco4)CC3)cc2)c(Cl)c1	Scp-1 inhibitor 68 | Scp-1 conf inactive | MG interference inactive
Cc1ccc(NC(=O)c2cn(-c3cccc(C)n3)cn2)cc1	Scp-1 inhibitor 67 | Scp-1 conf inactive | MG interference inactive
O=C(O)c1ccc(COc2ccc3c4c(c(=O)oc3c2)CCC4)o1	Scp-1 inhibitor 50.1 | Scp-1 conf 45.2 | MG interference inactive | Scp1 DSF inactive
O=C(CSc1nc2sccc2c(=O)[nH]1)N1CCN(c2ccccc2)CC1	Scp-1 inhibitor 109 | Scp-1 conf 59 | MG interference inactive | Scp1 DSF inactive
COc1ccc(/C=N/NC(=O)C(Cc2c[nH]c3ccccc23)NC(=O)OCC(C)C)cc1[N+](=O)[O-] (configuration not stated)	Scp-1 inhibitor 65 | Scp-1 conf inactive | MG interference inactive
CC(C)CN1C(=O)C(=O)N(CC(=O)c2ccc[nH]2)C1=O	none
Cc1ccc(C(=O)CSC2=C(C#N)C(c3ccco3)CC(=O)N2)c(C)c1 (configuration not stated)	DNMT1 block 64.3, Scp-1 inhibitor 60.6 | Scp-1 conf 55.6 | MG interference inactive | Scp1 DSF inactive
Cc1ccccc1C(=O)Nc1ccc(C(=O)N/N=C/c2ccc(F)cc2)cc1	Scp-1 inhibitor 91 | Scp-1 conf inactive | MG interference inactive
O=C1c2ccccc2C(=O)N1c1nc2nccc(-c3ccccc3)n2n1	Scp-1 inhibitor 101 | Scp-1 conf inactive | MG interference inactive
O=C(Nc1ccccc1)Nc1nnc(SCc2ccc(Cl)cc2)s1	none
COCCN(C(=O)COC(=O)c1cnc(C)cn1)c1c(N)n(Cc2ccccc2)c(=O)[nH]c1=O	none
O=C(N/N=C/c1ccc(-c2ccc(S(=O)(=O)Nc3ncccn3)cc2)o1)c1cc2ccccc2cc1O	DNMT1 block 86, SUMO1 PPI mod 39
COC(=O)CNC(=O)c1c(-c2c(Cl)cccc2Cl)noc1C	Scp-1 inhibitor 54.7 | Scp-1 conf inactive | MG interference inactive
CN(O)/C=C1\C(=O)Nc2ccccc21	Scp-1 inhibitor 65 | Scp-1 conf inactive | MG interference inactive
CCCCCCCCN1C(=O)[C@H](CC(=O)NCC23CC4CC(CC(C4)C2)C3)C[C@@]2(C(=O)OCC)CCC=C12	none (no result: DNMT1 block, STEP block, Scp-1 inhibitor)
O=c1cc[nH]c2c(Cl)cccc12	none
Cc1cccc(NC(=O)c2cnc3ccccn3c2=O)c1	none
CC(=O)Nc1ccc(NC(=O)c2cc(=O)c3ccccc3o2)cc1	none
O=C(Nc1ccc2ncccc2c1)c1ccccc1Cl	Scp-1 inhibitor 57 | Scp-1 conf inactive | MG interference inactive
